Experimental data: ChEMBL document CHEMBL1255328, “Transcriptional and translational control of the mlr operon, which confers resistance to seven classes of protein synthesis inhibitors” (2008)
Values after ≈ are worked out from the molar mass of the structure shown.

Legend:
Staphylococcus aureus [1] = experiment: Antimicrobial activity against methicillin-resistant Staphylococcus aureus CM05 by broth microdilution method; format: functional
In short: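 Clinical MRSA strain CM05. MICs determined by broth microdilution following accepted recommendations.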

Staphylococcus aureus [2] = experiment: Antimicrobial activity against Staphylococcus aureus RN4220 harboring plasmid MS2 by broth microdilution method; format: functional
In short: (§1)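 S. aureus RN4220 carrying the relevant shuttle plasmid, introduced by electroporation and selected on LB agar with 10 µg/ml chloramphenicol. MICs by broth microdilution per accepted recommendations. Disk diffusion: ca. 10^7 cells in 4 ml 0.6% soft agar over 1.5% LB agar with 10 µg/ml chloramphenicol. Paper disks (5 mm) held 20 µg erythromycin or 30 µg florfenicol. Plates incubated overnight at 37°C and photographed.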

Staphylococcus aureus [3] = experiment: Antimicrobial activity against Staphylococcus aureus RN4220 harboring plasmid LI50 by broth microdilution method; format: functional; in short: as §1
Staphylococcus aureus [4] = experiment: Antimicrobial activity against Staphylococcus aureus RN4220 harboring erm(B) and cfr gene by broth microdilution method
Staphylococcus aureus [5] = experiment: Antimicrobial activity against erm(B)-deficient Staphylococcus aureus RN4220 harboring cfr gene by broth microdilution method; format: functional; in short: as §1
Staphylococcus aureus [6] = experiment: Antimicrobial activity against cfr-deficient Staphylococcus aureus RN4220 harboring erm(B) gene by broth microdilution method; format: functional; in short: as §1
Staphylococcus aureus [7] = experiment: Antimicrobial activity against erm(B) and cfr-deficient Staphylococcus aureus RN4220 harboring plasmid LI50 by broth microdilution method
Staphylococcus aureus [8] = experiment: Antimicrobial activity against Staphylococcus aureus RN4220 harboring cfr gene with mutagenized first codon CAG; format: functional; in short: as §1
Staphylococcus aureus [9] = experiment: Antimicrobial activity against methicillin-resistant Staphylococcus aureus RN4220 harboring erm(B) and cfr gene assessed as modification of A2058 site in 23S rRNA; format: functional
Staphylococcus aureus [10] = experiment: Antimicrobial activity against methicillin-resistant Staphylococcus aureus CM05 assessed as modification of A2058 site in 23S rRNA; format: functional
Staphylococcus aureus [11] = experiment: Antimicrobial activity against Staphylococcus aureus RN4220 harboring erm(B) promoter-deficient plasmid MS2 by broth microdilution method
Staphylococcus aureus [12] = experiment: Antimicrobial activity against Staphylococcus aureus RN4220 harboring cfr gene with mutagenized second codon CAG; format: functional; in short: as §1
Staphylococcus aureus [13] = experiment: Antimicrobial activity against methicillin-resistant Staphylococcus aureus CM05 assessed as modification of A2503 site in 23S rRNA; format: functional
Staphylococcus aureus [14] = experiment: Antimicrobial activity against methicillin-resistant Staphylococcus aureus RN4220 harboring erm(B) and cfr gene assessed as modification of A2503 site in 23S rRNA; format: functional

Row | Compound | MIC (Staphylococcus aureus [1]) [µg/mL] | MIC (Staphylococcus aureus [2]) [µg/mL] | MIC (Staphylococcus aureus [3]) [µg/mL] | MIC (Staphylococcus aureus [4]) [µg/mL] | MIC (Staphylococcus aureus [5]) [µg/mL] | MIC (Staphylococcus aureus [6]) [µg/mL] | MIC (Staphylococcus aureus [7]) [µg/mL] | MIC (Staphylococcus aureus [8]) [µg/mL] | Activity (Staphylococcus aureus [9]) [%] | Activity (Staphylococcus aureus [10]) [%] | MIC (Staphylococcus aureus [11]) [µg/mL] | MIC (Staphylococcus aureus [12]) [µg/mL] | Activity (Staphylococcus aureus [13]) [%] | Activity (Staphylococcus aureus [14]) [%]
1 | O=C(N[C@H](CO)[C@H](O)c1ccc([N+](=O)[O-])cc1)C(Cl)Cl [CHLORAMPHENICOL] | 64 (≈ 198 µM) | – | – | – | – | – | – | – | – | – | – | – | – | –
2 | CCC[C@@H]1C[C@@H](C(=O)N[C@@H]([C@H]2O[C@H](SC)[C@H](O)[C@@H](O)[C@H]2O)[C@H](C)Cl)N(C)C1 [CLINDAMYCIN] | > 1020 | > 1020 | < 1 | > 1020 | 1020 (≈ 2410 µM) | > 1020 | < 1 | – | – | – | – | – | – | –
3 | CC[C@H]1OC(=O)[C@H](C)[C@@H](O[C@H]2C[C@@](C)(OC)[C@@H](O)[C@H](C)O2)[C@H](C)[C@@H](O[C@@H]2O[C@H](C)C[C@H](N(C)C)[C@H]2O)[C@](C)(O)C[C@@H](C)C(=O)[C@H](C)[C@@H](O)[C@]1(C)O [ERYTHROMYCIN] | > 1020 | > 1020 | 0.5 (≈ 0.681 µM) | > 1020 | – | – | 0.5 (≈ 0.681 µM) | > 1020 | 23 | 35 | 0.5 (≈ 0.681 µM) | > 1020 | 27 | 11
4 | CS(=O)(=O)c1ccc([C@@H](O)[C@@H](CF)NC(=O)C(Cl)Cl)cc1 [FLORFENICOL] | – | 128 (≈ 357 µM) | 4 (≈ 11.2 µM) | 128 (≈ 357 µM) | – | – | 4 (≈ 11.2 µM) | 128 (≈ 357 µM) | 20 | 32 | 4 (≈ 11.2 µM) | 4 (≈ 11.2 µM) | 20 | 16
5 | CO[C@@H]1[C@@H](O[C@@H]2O[C@H](C)[C@@H](O[C@H]3C[C@@](C)(O)[C@@H](OC(=O)CC(C)C)[C@H](C)O3)[C@H](N(C)C)[C@H]2O)[C@@H](CC=O)C[C@@H](C)[C@@H](O)/C=C/C=C/C[C@@H](C)OC(=O)C[C@H]1OC(C)=O [JOSAMYCIN] | – | – | – | > 2000 | 64 (≈ 77.3 µM) | > 2000 | 1 (≈ 1.21 µM) | – | – | – | – | – | – | –
6 | CC(=O)NC[C@H]1CN(c2ccc(N3CCOCC3)c(F)c2)C(=O)O1 [LINEZOLID] | 8 (≈ 23.7 µM) | – | – | – | – | – | – | – | – | – | – | – | – | –
7 | C=C[C@]1(C)C[C@@H](OC(=O)CSCCN(CC)CC)[C@]2(C)[C@H](C)CC[C@]3(CCC(=O)[C@H]32)[C@@H](C)[C@@H]1O [TIAMULIN] | 512 (≈ 1040 µM) | 128 (≈ 259 µM) | 1 (≈ 2.03 µM) | – | – | – | – | – | – | – | – | – | – | –
8 | CC[C@H]1OC(=O)C[C@@H](O)[C@H](C)[C@@H](O[C@@H]2O[C@H](C)[C@@H](O[C@H]3C[C@@](C)(O)[C@@H](O)[C@H](C)O3)[C@H](N(C)C)[C@H]2O)[C@@H](CC=O)C[C@@H](C)C(=O)/C=C/C(C)=C/[C@@H]1CO[C@@H]1O[C@H](C)[C@@H](O)[C@@H](OC)[C@H]1OC [TYLOSIN] | – | > 1020 | 2 (≈ 2.18 µM) | 6000 (≈ 6550 µM) | 2 (≈ 2.18 µM) | 2000 (≈ 2180 µM) | 1 (≈ 1.09 µM) | – | – | – | – | – | – | –
9 | SPIRAMYCIN | – | – | – | – | 128 | > 4000 | – | – | – | – | – | – | – | –
